Results published in ChEMBL document CHEMBL5154934, “Structure-Guided Design of Potent Spirocyclic Inhibitors of Severe Acute Respiratory Syndrome Coronavirus-2 3C-like Protease” (J Med Chem, 2022).
Calls of active or inactive are those of the source. The calls are words filed in the database; no cut-off is given here.

Key:
[1] = Cytotoxicity against african green monkey Vero E6 cells; assay type: toxicity, cell-based, Vero C1008; details: chlorocebus sabaeus
[2] = Inhibition of MERS-CoV 3C-like protease incubated for 30 mins by FRET enzyme assay; set-up: species or system Middle East respiratory syndrome-related coronavirus
[3] = biological target: Replicase polyprotein 1ab (Severe acute respiratory syndrome coronavirus 2, UniProt P0DTD1); assay: Inhibition of N-terminal His6-tagged SARS-CoV2 Wuhan-Hu-1 3C-like protease […] expressed in Escherichia coli BL21 (DE3) cells using FAM-SAVLQ/SG-QXL520 as substrate by FRET enzyme assay
Method in brief: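 Enzyme was full-length codon-optimized N-terminal His6 protease from pET-28a. It was preincubated with serial inhibitor dilutions, or DMSO, for 1 h at 37°C in 20 mM HEPES pH 8 with 200 mM NaCl, 0.4 mM EDTA, 60% glycerol and 6 mM DTT. FAM-SAVLQ/SG-QXL520 was then added and fluorescence (ex 480/em 520 nm) read after 1 h. Readings were background-subtracted. IC50 came from a variable-slope fit, mean ± SD of ≥3 replicates.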

SARS-CoV-2 [4] = assay: Antiviral activity against N-terminal His6-tagged SARS-CoV-2 3C-like protease […] HEK293T cells measured after 24 hrs by cell based replicon assay; assay type: functional, organism-based; details: Severe acute respiratory syndrome coronavirus 2
SARS-CoV-2 [5] = assay: Antiviral activity against SARS-CoV-2 3C-like measured after 24 hrs; assay type: functional, organism-based; details: Severe acute respiratory syndrome coronavirus 2, 24 h
[6] = Safety index, ratio of CC50 for cytotoxicity against Vero E6 cells to EC50 for antiviral activity against SARS-CoV-2 Wuhan-Hu-1; assay type: toxicity, cell-based, Vero C1008; details: monkey, read-out: Ratio CC50/EC50

CC(C)C[C@H](NC(=O)OCC1CN(C(=O)C2CC3CCC2C3)C1)C(=O)N[C@@H](C[C@H]1CCNC1=O)C(=O)C(O)S(=O)(=O)O (stereo partly specified)
CC50 [1]: > 100000 nM

CC(C)C[C@H](NC(=O)OC1CC2(C1)CN(C(=O)C(C)C)C2)C(=O)N[C@@H](C[C@H]1CCNC1=O)C(=O)C(O)S(=O)(=O)O (stereo partly specified)
CC50 [1]: > 100000 nM

CC(C)C[C@H](NC(=O)OC1CC2(CCN(C#N)CC2)C1)C(=O)N[C@H](C=O)C[C@H]1CCNC1=O
CC50 [1]: > 100000 nM
IC50 [2]: 560 nM
IC50 [3]: 320 nM

CC(C)C[C@H](NC(=O)OC1(C)CN(C(=O)OC(C)(C)C)C1)C(=O)N[C@@H](C[C@H]1CCNC1=O)C(=O)C(O)S(=O)(=O)O (stereo partly specified)
CC50 [1]: > 100000 nM

CC(C)C[C@H](NC(=O)OC1CC2(C1)CN(C(=O)Cc1ccccc1)C2)C(=O)N[C@@H](C[C@H]1CCNC1=O)C(=O)C(O)S(=O)(=O)O (stereo partly specified)
CC50 [1]: > 100000 nM

CC(C)C[C@H](NC(=O)OC1CC2(CCN(C(=O)OC(C)(C)C)C2)C1)C(=O)N[C@H](C=O)C[C@H]1CCNC1=O (stereo partly specified)
CC50 [1]: > 100000 nM
IC50 [2]: 700 nM

CC(C)C[C@H](NC(=O)OC1CC2(CCN(C(=O)OC(C)(C)C)C2)C1)C(=O)N[C@@H](C[C@H]1CCNC1=O)C(=O)C(O)S(=O)(=O)O (stereo partly specified)
CC50 [1]: > 100000 nM

CC(C)C[C@H](NC(=O)OC1CC2(CCN(C#N)CC2)C1)C(=O)N[C@@H](C[C@H]1CCNC1=O)C(=O)C(O)S(=O)(=O)O (stereo partly specified)
CC50 [1]: > 100000 nM

CC(C)C[C@H](NC(=O)OC1CC2(CCN(C(=O)Cc3ccccc3)CC2)C1)C(=O)N[C@@H](C[C@H]1CCNC1=O)C(=O)C(O)S(=O)(=O)O (stereo partly specified)
CC50 [1]: > 100000 nM

CC(C)C[C@H](NC(=O)OCC1CN(C(=O)Cc2ccccc2)C1)C(=O)N[C@H](C=O)C[C@H]1CCNC1=O
CC50 [1]: > 100000 nM
IC50 [2]: 280 nM
IC50 [3]: 830 nM

CC(C)C[C@H](NC(=O)OC1CN(C(=O)OC(C)(C)C)C1)C(=O)N[C@@H](C[C@H]1CCNC1=O)C(=O)C(O)S(=O)(=O)O (stereo partly specified)
CC50 [1]: > 100000 nM

CC(C)C[C@H](NC(=O)OC1CC2(C1)CN(C(=O)OC(C)(C)C)C2)C(=O)N[C@@H](C[C@H]1CCNC1=O)C(=O)C(O)S(=O)(=O)O (stereo partly specified)
CC50 [1]: > 100000 nM

CC(C)C[C@H](NC(=O)OC1CC2(CCN(C(=O)OC(C)(C)C)CC2)C1)C(=O)N[C@H](C=O)C[C@H]1CCNC1=O
Activity (SARS-CoV-2 [4]): Active
CC50 [1]: > 100000 nM
EC50 (SARS-CoV-2 [5]): 90 nM
IC50 [2]: 1200 nM
selectivity ratio [6]: 1250
IC50 [3]: 360 nM

CC(C)C[C@H](NC(=O)OCC1CN(S(C)(=O)=O)C1)C(=O)N[C@@H](C[C@H]1CCNC1=O)C(=O)C(O)S(=O)(=O)O (stereo partly specified)
CC50 [1]: > 100000 nM

CC(C)C[C@H](NC(=O)OCC1CN(C(=O)OC(C)(C)C)C1)C(=O)N[C@H](C=O)C[C@H]1CCNC1=O
Activity (SARS-CoV-2 [4]): Active
CC50 [1]: > 100000 nM
EC50 (SARS-CoV-2 [5]): 380 nM
IC50 [2]: 490 nM
IC50 [3]: 410 nM

CC(C)C[C@H](NC(=O)OC1CC2(CCN(C(=O)Cc3ccccc3)CC2)C1)C(=O)N[C@H](C=O)C[C@H]1CCNC1=O
CC50 [1]: > 100000 nM
IC50 [2]: 700 nM
IC50 [3]: 350 nM

CC(C)C[C@H](NC(=O)OC1CC2(C1)CN(C(=O)Cc1ccccc1)C2)C(=O)N[C@H](C=O)C[C@H]1CCNC1=O
CC50 [1]: > 100000 nM
IC50 [2]: 210 nM
IC50 [3]: 260 nM

CC(C)C[C@H](NC(=O)OC1(C)CN(C(=O)OC(C)(C)C)C1)C(=O)N[C@H](C=O)C[C@H]1CCNC1=O
CC50 [1]: > 100000 nM
IC50 [2]: 3450 nM
IC50 [3]: 3650 nM

CC(C)C[C@H](NC(=O)OC1CC2(C1)CN(S(C)(=O)=O)C2)C(=O)N[C@@H](C[C@H]1CCNC1=O)C(=O)C(O)S(=O)(=O)O (stereo partly specified)
CC50 [1]: > 100000 nM

CC(C)C[C@H](NC(=O)OCC1CN(C(=O)Cc2ccccc2)C1)C(=O)N[C@@H](C[C@H]1CCNC1=O)C(=O)C(O)S(=O)(=O)O (stereo partly specified)
CC50 [1]: > 100000 nM

CC(C)C[C@H](NC(=O)OC1CC2(CCN(C(=O)C(C)C)CC2)C1)C(=O)N[C@H](C=O)C[C@H]1CCNC1=O
CC50 [1]: > 100000 nM
IC50 [2]: 650 nM
IC50 [3]: 380 nM

CC(C)C[C@H](NC(=O)OC1CC2(C1)CN(C(=O)C(C)C)C2)C(=O)N[C@H](C=O)C[C@H]1CCNC1=O
CC50 [1]: > 100000 nM
IC50 [2]: 350 nM
IC50 [3]: 1150 nM

CC(C)C[C@H](NC(=O)OC1CC2(CCN(S(C)(=O)=O)CC2)C1)C(=O)N[C@@H](C[C@H]1CCNC1=O)C(=O)C(O)S(=O)(=O)O (stereo partly specified)
CC50 [1]: > 100000 nM

[2H]C([2H])(OC(=O)N[C@@H](CC(C)C)C(=O)N[C@H](C=O)C[C@H]1CCNC1=O)C1CN(C(=O)OC(C)(C)C)C1
CC50 [1]: > 100000 nM
IC50 [2]: 350 nM
IC50 [3]: 330 nM

CC(C)C[C@H](NC(=O)OC1CN(C(=O)OC(C)(C)C)C1)C(=O)N[C@H](C=O)C[C@H]1CCNC1=O
CC50 [1]: > 100000 nM
IC50 [2]: 1650 nM
IC50 [3]: 2500 nM

[2H]C([2H])(OC(=O)N[C@@H](CC(C)C)C(=O)N[C@@H](C[C@H]1CCNC1=O)C(=O)C(O)S(=O)(=O)[O-])C1CN(C(=O)OC(C)(C)C)C1.[Na+] (stereo partly specified)
CC50 [1]: > 100000 nM

CC(C)C[C@H](NC(=O)OC1CC2(CCN(C(=O)OC(C)(C)C)CC2)C1)C(=O)N[C@@H](C[C@H]1CCNC1=O)C(=O)C(O)S(=O)(=O)O (stereo partly specified)
Activity (SARS-CoV-2 [4]): Active
CC50 [1]: > 100000 nM
EC50 (SARS-CoV-2 [5]): 80 nM
selectivity ratio [6]: 1250

CC(C)C[C@H](NC(=O)OC1CC2(C1)CN(S(C)(=O)=O)C2)C(=O)N[C@H](C=O)C[C@H]1CCNC1=O
CC50 [1]: > 100000 nM
IC50 [2]: 220 nM
IC50 [3]: 680 nM

CC(C)C[C@H](NC(=O)OCC1CN(C(=O)C2CC3CCC2C3)C1)C(=O)N[C@H](C=O)C[C@H]1CCNC1=O (stereo partly specified)
CC50 [1]: > 100000 nM
IC50 [2]: 190 nM
IC50 [3]: 520 nM

CC(C)C[C@H](NC(=O)OC1CC2(CCN(S(C)(=O)=O)CC2)C1)C(=O)N[C@H](C=O)C[C@H]1CCNC1=O
CC50 [1]: > 100000 nM
IC50 [2]: 370 nM
IC50 [3]: 240 nM

CC(C)C[C@H](NC(=O)OC1CC2(C1)CN(C(=O)OC(C)(C)C)C2)C(=O)N[C@H](C=O)C[C@H]1CCNC1=O
CC50 [1]: > 100000 nM
IC50 [2]: 1500 nM
IC50 [3]: 3300 nM

CC(C)C[C@H](NC(=O)OC1CCC2(C1)CN(C(=O)OC(C)(C)C)C2)C(=O)N[C@@H](C[C@H]1CCNC1=O)C(=O)C(O)S(=O)(=O)O (stereo partly specified)
CC50 [1]: > 100000 nM

CC(C)C[C@H](NC(=O)OC1CC2(CCN(C(=O)C(C)C)CC2)C1)C(=O)N[C@@H](C[C@H]1CCNC1=O)C(=O)C(O)S(=O)(=O)O (stereo partly specified)
CC50 [1]: > 100000 nM

CC(C)C[C@H](NC(=O)OCC1CN(S(C)(=O)=O)C1)C(=O)N[C@H](C=O)C[C@H]1CCNC1=O
CC50 [1]: > 100000 nM
IC50 [2]: 1400 nM
IC50 [3]: 4950 nM

CC(C)C[C@H](NC(=O)OC1CCC2(C1)CN(C(=O)OC(C)(C)C)C2)C(=O)N[C@H](C=O)C[C@H]1CCNC1=O (stereo partly specified)
CC50 [1]: > 100000 nM
IC50 [2]: 1010 nM
IC50 [3]: 1250 nM

CC(C)C[C@H](NC(=O)OCC1CN(C(=O)OC(C)(C)C)C1)C(=O)N[C@@H](C[C@H]1CCNC1=O)C(=O)C(O)S(=O)(=O)O (stereo partly specified)
Activity (SARS-CoV-2 [4]): Active
CC50 [1]: > 100000 nM
EC50 (SARS-CoV-2 [5]): 430 nM
